Data on six compounds can be found in ChEMBL document CHEMBL4219124, “Alleviating CYP and hERG liabilities by structure optimization of dihydrofuran-fused tricyclic benzo[d]imidazole series - Potent, selective and orally efficacious microsomal prostaglandin E synthase-1 (mPGES-1) inhibitors: Part-2” (Bioorg Med Chem Lett, 2018).

Positions count from the first letter of the chain named.

Series [1] deals with T1, Prostaglandin E synthase (Homo sapiens, UniProt O14684).
T1 sequence (O14684 whole entry): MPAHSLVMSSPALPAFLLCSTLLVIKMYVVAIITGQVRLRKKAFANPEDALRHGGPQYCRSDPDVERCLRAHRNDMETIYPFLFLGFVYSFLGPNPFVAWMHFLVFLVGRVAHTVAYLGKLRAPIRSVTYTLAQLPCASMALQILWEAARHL
Kind of series: Inhibition of recombinant human mPGES1 expressed in CHO cells assessed as reduction in PGE2 production using PGH2 as substrate incubated for 10 mins followed by substrate addition measured for 1 min. In kind it is cell-based.

The nature of series [2]: Metabolic stability in guinea pig liver microsomes assessed as parent compound remaining at 1 uM after 60 mins in presence of NADPH by LC-MS/MS analysis. In kind it is ADME, Cavia porcellus, microsome. Particulars: read-out: Stability. The method in brief: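 Compound incubated 60 min at 37 °C with human, rat or guinea pig liver microsomes; percent parent remaining, triplicates.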

Series [3] deals with T2, CYP1A2 (Homo sapiens, UniProt P05177).
T2 sequence (P05177 whole entry): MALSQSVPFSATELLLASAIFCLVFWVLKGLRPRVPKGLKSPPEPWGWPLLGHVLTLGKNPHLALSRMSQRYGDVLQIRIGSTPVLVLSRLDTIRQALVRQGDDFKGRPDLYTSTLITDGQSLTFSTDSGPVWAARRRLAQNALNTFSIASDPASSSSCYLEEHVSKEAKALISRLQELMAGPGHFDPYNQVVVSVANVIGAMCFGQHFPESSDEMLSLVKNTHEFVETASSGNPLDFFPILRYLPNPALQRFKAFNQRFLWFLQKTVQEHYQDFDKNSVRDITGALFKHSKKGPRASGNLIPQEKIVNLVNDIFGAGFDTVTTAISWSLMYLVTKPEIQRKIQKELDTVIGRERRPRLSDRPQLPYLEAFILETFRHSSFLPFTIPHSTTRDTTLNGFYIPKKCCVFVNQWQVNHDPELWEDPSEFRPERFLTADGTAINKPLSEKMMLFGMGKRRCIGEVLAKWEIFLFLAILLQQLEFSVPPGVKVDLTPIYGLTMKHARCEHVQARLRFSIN
As to the kind of experiment: Inhibition of CYP1A2 in human liver microsomes at 10 uM after 20 mins in presence of NADPH by LC-MS/MS analysis. In kind it is ADME. The method in brief: (§1)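 Percent inhibition of each CYP isoform by test compound at 10 µM, compared with a no-inhibitor control. Run in triplicate.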

In series [4] the target is CYP3A4 (Homo sapiens, UniProt P08684). As to the kind of experiment: Inhibition of CYP3A4 in human liver microsomes at 10 uM after 20 mins in presence of NADPH by LC-MS/MS analysis. The class given is ADME. In outline:
as §1

Series [5] deals with CYP2C9 (Homo sapiens, UniProt P11712). Kind of series: Inhibition of CYP2C9 in human liver microsomes at 10 uM after 20 mins in presence of NADPH by LC-MS/MS analysis. The class given is ADME. In outline: as §1
Sequence of CYP2C9 (P11712 whole entry): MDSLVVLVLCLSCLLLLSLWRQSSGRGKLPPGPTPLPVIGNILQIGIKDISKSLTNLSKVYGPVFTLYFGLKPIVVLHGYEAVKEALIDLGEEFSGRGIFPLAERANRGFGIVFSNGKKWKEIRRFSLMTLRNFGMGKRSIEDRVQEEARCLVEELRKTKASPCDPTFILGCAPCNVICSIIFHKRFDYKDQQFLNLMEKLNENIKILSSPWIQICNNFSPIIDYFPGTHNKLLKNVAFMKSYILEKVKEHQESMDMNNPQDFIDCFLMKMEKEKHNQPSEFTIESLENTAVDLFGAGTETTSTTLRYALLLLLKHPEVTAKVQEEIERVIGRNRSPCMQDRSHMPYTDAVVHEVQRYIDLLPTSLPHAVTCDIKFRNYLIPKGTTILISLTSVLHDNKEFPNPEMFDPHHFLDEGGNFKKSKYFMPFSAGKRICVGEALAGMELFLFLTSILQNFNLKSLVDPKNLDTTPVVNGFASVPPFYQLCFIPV
The target of series [6] is CYP2C19 (Homo sapiens, UniProt P33261). As to the kind of experiment: Inhibition of CYP2C19 in human liver microsomes at 10 uM after 40 mins in presence of NADPH by LC-MS/MS analysis. The class given is ADME. In outline:
as §1

Series [7] can be described thus: Protein binding in human plasma at 10 uM after 5 hrs by equilibrium dialysis based LC-MS/MS analysis. The class given is ADME, cell-free. Conditions: read-out: PPB (converted). In outline: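 Equilibrium dialysis at 10 μM compound; result expressed as percent bound.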
The nature of series [8]: Inhibition of human U937 cells-derived COX1 assessed as decrease in PGE2 production at 10 uM using arachidonic acid as substrate preincubated for 15 mins prior to substrate addition for 5 mins relative to control. Particulars: COX1 derived from U937 cells, probe arachidonic acid. In outline:
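Selectivity panel against other prostanoid-pathway enzymes. % inhibition values are means of at least two experiments, each in duplicate.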

Series [9] can be described thus: Inhibition of mPGES1 in guinea pig whole blood assessed as reduction in LPS-induced PGE2 production measured after 20 to 24 hrs. Particulars: Cavia porcellus. The method in brief:
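Guinea pig whole blood stimulated with LPS. […] At least two experiments, each in duplicate.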

Series [10] can be described thus: Half life in Beagle dog at 10 mg/kg, po. Conditions: in vivo. The class given is ADME, organism-based, Canis lupus familiaris. The method in brief:
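Half-life calculated from plasma profiles after oral dosing at 10 mg/kg. Rat: male Sprague-Dawley, 0.5% methylcellulose suspension, n = 3. Dog and cynomolgus monkey: Tween 80 (2.5 μL/mL) + 0.5 (w/v) MC suspension.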

Series [11] concerns the target T3, Prostaglandin E synthase (Canis lupus familiaris, UniProt A0SYQ0).
T3 sequence (A0SYQ0 whole entry): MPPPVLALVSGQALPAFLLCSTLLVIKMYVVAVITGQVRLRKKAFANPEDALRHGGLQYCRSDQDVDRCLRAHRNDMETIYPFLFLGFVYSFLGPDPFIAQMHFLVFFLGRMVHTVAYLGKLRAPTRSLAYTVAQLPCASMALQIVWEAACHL
Kind of series: Inhibition of mPGES1 in dog whole blood assessed as reduction in LPS-induced PGE2 production measured after 20 to 24 hrs. In outline: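 Dog whole blood stimulated with LPS. […] At least two experiments, each in duplicate; run by an external contract lab.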

Series [12] addresses T4, Prostaglandin E synthase (Macaca fascicularis) (UniProt Q6PWL6).
T4 sequence (whole entry): T1 sequence (O14684 whole entry) with V7A, V108L, A112V
As to the kind of experiment: Inhibition of mPGES1 in rhesus monkey whole blood assessed as reduction in LPS-induced PGE2 production at 10 uM measured after 20 to 24 hrs relative to control. Conditions: Macaca mulatta. The method in brief: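 Rhesus monkey whole blood stimulated with LPS; PGE2 inhibition measured relative to vehicle control […]. At least two experiments, each in duplicate; run by an external contract lab.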

Series [13] deals with T5, Nuclear receptor subfamily 1 group I member 2 (Homo sapiens, UniProt O75469).
T5 sequence (O75469 whole entry): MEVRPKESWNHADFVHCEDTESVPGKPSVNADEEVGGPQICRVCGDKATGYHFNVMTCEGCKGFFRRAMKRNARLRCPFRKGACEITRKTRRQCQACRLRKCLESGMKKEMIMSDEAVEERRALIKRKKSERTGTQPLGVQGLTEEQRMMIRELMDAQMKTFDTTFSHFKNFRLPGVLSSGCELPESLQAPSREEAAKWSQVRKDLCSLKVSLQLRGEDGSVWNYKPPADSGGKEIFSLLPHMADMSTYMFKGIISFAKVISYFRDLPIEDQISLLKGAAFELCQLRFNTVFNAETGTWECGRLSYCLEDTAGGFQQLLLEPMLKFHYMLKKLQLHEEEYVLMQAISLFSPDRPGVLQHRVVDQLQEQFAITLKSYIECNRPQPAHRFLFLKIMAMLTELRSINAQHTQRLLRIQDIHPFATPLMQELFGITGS
Kind of series: Activation of human PXR at 10 uM relative to rifampicin. In kind it is ADME. The method in brief: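 Activation of human PXR with test compound at 10 µM, expressed relative to the rifampicin effect.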

Sequence of CYP3A4 (P08684 whole entry): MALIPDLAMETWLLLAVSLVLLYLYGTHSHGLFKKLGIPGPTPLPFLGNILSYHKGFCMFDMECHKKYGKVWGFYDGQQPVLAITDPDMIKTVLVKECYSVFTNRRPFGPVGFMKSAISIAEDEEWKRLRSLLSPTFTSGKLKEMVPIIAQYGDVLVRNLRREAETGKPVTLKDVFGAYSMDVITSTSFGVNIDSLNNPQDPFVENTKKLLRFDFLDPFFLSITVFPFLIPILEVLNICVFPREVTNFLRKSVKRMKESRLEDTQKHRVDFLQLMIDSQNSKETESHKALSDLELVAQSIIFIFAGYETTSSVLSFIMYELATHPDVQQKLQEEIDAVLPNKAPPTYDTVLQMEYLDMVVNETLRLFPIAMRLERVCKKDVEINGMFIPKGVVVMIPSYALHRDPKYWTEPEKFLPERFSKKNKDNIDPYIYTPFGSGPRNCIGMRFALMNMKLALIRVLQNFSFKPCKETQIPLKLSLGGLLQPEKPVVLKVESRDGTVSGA
Sequence of CYP2C19 (P33261 whole entry): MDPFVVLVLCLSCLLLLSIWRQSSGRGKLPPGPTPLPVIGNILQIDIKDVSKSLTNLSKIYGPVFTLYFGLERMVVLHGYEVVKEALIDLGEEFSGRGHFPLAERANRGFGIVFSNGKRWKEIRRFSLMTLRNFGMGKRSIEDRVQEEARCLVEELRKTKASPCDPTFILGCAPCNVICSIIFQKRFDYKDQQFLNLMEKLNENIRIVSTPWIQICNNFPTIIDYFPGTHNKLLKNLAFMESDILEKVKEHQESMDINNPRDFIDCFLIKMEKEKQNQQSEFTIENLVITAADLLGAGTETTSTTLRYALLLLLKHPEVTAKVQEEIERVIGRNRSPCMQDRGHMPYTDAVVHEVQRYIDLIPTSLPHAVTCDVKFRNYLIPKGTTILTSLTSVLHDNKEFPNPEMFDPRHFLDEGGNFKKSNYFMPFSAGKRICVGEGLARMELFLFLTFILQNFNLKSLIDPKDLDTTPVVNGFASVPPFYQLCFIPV

As to `CC1(C)Cc2c(c(C(=O)Nc3cc(C(F)(F)F)ccc3F)cc3nc(Nc4c(F)cccc4Cl)[nH]c23)O1`, the IC50 in series [1] is 3 nM; in [9], 204 nM. Moreover, in series [2], the remaining at 1 h, 1 µM came to 79%. For the same compound, the inhibition at 20 min, 10 µM in series [3] came to 22%; in [4], 2%; in [5], 35%. In addition, the inhibition at 40 min, 10 µM in [6] turned out to be 33%. In addition, the fraction unbound at 5 h, 10 µM in series [7] is 0.0004. Further, the inhibition at 5 min, 10 µM in series [8] stood at 14.7%.

For `Cc1cccc(Cl)c1Nc1nc2cc(C(=O)Nc3cc(C(F)F)ccc3F)c3c(c2[nH]1)CC(C)(C)O3`, the IC50 worked out at 10 nM in series [1] and 222 nM in [9]. In addition, in series [2], the remaining at 1 h, 1 µM was 60%. Besides, the inhibition at 20 min, 10 µM in series [3] is 28%; in series [4], 16%; in [5] it was 28%. In addition, the inhibition at 40 min, 10 µM in [6] was 14%. In series [7], the fraction unbound at 5 h, 10 µM was 0.0008. Moreover, the inhibition at 5 min, 10 µM in series [8] amounted to 38.2%.

Consider `Cn1c(Nc2c(F)cccc2Cl)nc2cc(C(=O)Nc3cccc(C(F)(F)F)c3)c3c(c21)CC(C)(C)O3`, for which the half-maximal inhibitory concentration (IC50) came to 5.7 nM in series [1] and 188 nM in series [9]. Further, in series [2], the remaining at 1 h, 1 µM was 51%. The inhibition at 20 min, 10 µM in series [3] was determined as 5%; in [4] it was 8%; in [5] it was 19%. Also, in series [6], the inhibition at 40 min, 10 µM amounted to 36%. Moreover, the fraction unbound at 5 h, 10 µM in series [7] is 0.0029. The inhibition at 5 min, 10 µM in series [8] amounted to 19.7%.

In [10], `CC1(C)Cc2c(c(C(=O)Nc3ccc(F)c(C(F)(F)F)c3)cc3nc(Nc4c(F)cccc4Cl)[nH]c23)O1` gave a half-life of 14.4 h. Besides, the values for the IC50 in series [1], in [9] and in series [11] were 5 nM, 465 nM and 6220 nM, respectively. Further, in [2], the remaining at 1 h, 1 µM is 100%. The inhibition at 20 min, 10 µM in series [3] is -6%; in series [4], 46%; in series [5], 48%. Besides, in [6], the inhibition at 40 min, 10 µM was determined as 55%. Moreover, the fraction unbound at 5 h, 10 µM in series [7] is 0.0054. Besides, the inhibition at 5 min, 10 µM in series [8] amounted to 8.27%. In addition, the inhibition in [12] worked out at 50.4%. In addition, the Activity in series [13] is listed as 34%.

In series [10], `CC1(C)Cc2c(c(C(=O)Nc3ccc(C(F)(F)F)cn3)cc3nc(Nc4c(Cl)cccc4Cl)[nH]c23)O1` gave a half-life of 17 h. In addition, the values for the half-maximal inhibitory concentration (IC50) in series [1], in [9] and in series [11] were 8.4 nM, 259 nM and 3540 nM, respectively. In series [2], the remaining at 1 h, 1 µM turned out to be 71%. Further, the values for the inhibition at 20 min, 10 µM in series [3], in [4] and in series [5] were 4%, 40% and 56%, respectively. Besides, the inhibition at 40 min, 10 µM in [6] amounted to 15%. For the same compound, in series [7], the fraction unbound at 5 h, 10 µM is 0.0004. In series [8], the inhibition at 5 min, 10 µM was determined as 7.8%. In [12], the inhibition is 37%. This compound came in with an Activity in [13] of 46%.

The compound `Cc1cccc(Cl)c1Nc1nc2cc(C(=O)Nc3cc(C(F)(F)F)ccc3F)c3c(c2[nH]1)CC(C)(C)O3` had a half-life in series [10] of 20 h. Moreover, the half-maximal inhibitory concentration (IC50) worked out at 3.3 nM in series [1], 340 nM in series [9] and 3030 nM in series [11]. Moreover, the remaining at 1 h, 1 µM in [2] worked out at 46%. The inhibition at 20 min, 10 µM in series [3] is 24%; in series [4], -4%; in series [5] it was 15%. The inhibition at 40 min, 10 µM in [6] worked out at 16%. Further, the fraction unbound at 5 h, 10 µM in series [7] is 0.0003. Further, the inhibition at 5 min, 10 µM in series [8] worked out at 14.6%. Further, in series [12], the inhibition amounted to 48.2%. Besides, the Activity in [13] was 57%.
